The text below walks through data of ChEMBL document CHEMBL2380222, “Arylsulfonamide pyrimidines as VLA-4 antagonists” (Bioorg Med Chem Lett, 2013).

Data set [1] relates to Mus musculus. As to the kind of experiment: Inhibition of Eos influx in Black/6 mouse acute pulmonary cellular influx model at 1 mg/kg, po bid administered 1hr prior and 12 hrs post ova/alum challenge on day 28 and 29 relative to vehicle-treated control. Format: functional. An outline of the steps:
(§1)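 Female Black/6 mice were sensitized i.p. with ova/alum on day 1, boosted on day 14 and challenged with aerosolized ova and alum on days 28 and 29. Dosing was oral gavage (5 ml/kg) twice daily on days 28–29, 1 h before and 12 h after challenge. Reference anti-α4 antibody PS/2 was given iv at 10 mg/kg, 2 h before the first challenge. Bronchoalveolar lavage eosinophils were counted on day 30 (48 h after the first challenge) as % inhibition.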

The subject of data set [2] is Mus musculus. As to the kind of experiment: Inhibition of Eos influx in Black/6 mouse acute pulmonary cellular influx model at 1 mg/kg, po bid administered 1hr prior and 12 hrs post ova/alum challenge on day 28 and 29 relative to alpha4 antibody PS/2. Format: functional. An outline of the steps: as §1
The target in a further data set is Integrin alpha-V/beta-1 (Homo sapiens, UniProt P05556+P06756). Nature of the data set: Inhibition of integrin alphaVbeta1 (unknown origin) binding to mouse OPN-HIS after 30 mins by fibronectin mediated cell adhesion assay. Format: protein-complex assay.
Chain of Integrin alpha-V/beta-1 (P05556 21-798 limits assumed): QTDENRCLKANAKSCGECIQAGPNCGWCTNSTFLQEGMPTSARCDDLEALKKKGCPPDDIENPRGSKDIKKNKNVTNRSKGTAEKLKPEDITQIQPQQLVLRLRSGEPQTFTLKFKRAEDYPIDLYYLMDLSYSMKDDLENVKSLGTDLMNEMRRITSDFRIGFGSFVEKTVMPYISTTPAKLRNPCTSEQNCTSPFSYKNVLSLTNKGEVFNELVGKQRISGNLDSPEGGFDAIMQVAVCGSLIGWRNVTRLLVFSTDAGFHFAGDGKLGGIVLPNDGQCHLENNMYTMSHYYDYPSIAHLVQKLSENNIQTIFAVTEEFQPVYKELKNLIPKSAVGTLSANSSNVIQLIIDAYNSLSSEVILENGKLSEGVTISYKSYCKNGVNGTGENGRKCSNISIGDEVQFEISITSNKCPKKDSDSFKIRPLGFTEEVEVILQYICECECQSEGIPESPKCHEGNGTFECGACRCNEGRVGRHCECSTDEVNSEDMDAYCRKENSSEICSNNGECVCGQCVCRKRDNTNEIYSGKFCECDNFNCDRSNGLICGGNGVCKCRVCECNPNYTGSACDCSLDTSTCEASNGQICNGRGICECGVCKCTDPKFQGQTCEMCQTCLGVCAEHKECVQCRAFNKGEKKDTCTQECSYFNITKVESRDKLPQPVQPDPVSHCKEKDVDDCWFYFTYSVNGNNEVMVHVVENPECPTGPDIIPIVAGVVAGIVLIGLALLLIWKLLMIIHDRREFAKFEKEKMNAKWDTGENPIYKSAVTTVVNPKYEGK
Chain of Integrin alpha-V/beta-1 (P06756 31-889 limits assumed): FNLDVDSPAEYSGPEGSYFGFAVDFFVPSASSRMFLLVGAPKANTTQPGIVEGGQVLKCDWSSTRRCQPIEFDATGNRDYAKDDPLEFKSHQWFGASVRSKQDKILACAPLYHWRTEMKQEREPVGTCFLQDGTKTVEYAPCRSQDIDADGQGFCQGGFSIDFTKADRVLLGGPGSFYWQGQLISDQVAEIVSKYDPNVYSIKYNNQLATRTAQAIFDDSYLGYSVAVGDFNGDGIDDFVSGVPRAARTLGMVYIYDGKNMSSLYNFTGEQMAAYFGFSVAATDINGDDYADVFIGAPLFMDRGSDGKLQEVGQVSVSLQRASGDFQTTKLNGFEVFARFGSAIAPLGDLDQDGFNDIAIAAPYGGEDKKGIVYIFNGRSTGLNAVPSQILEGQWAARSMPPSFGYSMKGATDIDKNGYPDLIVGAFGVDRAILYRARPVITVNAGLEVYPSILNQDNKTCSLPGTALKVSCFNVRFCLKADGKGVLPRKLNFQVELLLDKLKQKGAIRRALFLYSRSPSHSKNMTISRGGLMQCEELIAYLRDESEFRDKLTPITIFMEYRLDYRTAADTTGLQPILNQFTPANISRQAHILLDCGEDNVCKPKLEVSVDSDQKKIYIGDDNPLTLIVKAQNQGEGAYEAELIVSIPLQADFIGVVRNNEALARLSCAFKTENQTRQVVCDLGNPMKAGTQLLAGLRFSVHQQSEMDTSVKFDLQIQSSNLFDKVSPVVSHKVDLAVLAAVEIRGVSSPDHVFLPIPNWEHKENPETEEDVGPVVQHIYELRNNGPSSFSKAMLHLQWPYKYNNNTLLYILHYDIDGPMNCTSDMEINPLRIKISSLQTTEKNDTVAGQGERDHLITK
Chain of Integrin alpha-V/beta-1 (P06756 891-1048 limits assumed): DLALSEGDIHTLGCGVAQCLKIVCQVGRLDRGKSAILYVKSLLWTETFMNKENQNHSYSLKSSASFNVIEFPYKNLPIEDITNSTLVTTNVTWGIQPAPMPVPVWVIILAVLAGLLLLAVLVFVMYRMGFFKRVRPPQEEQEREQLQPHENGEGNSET
Data set [3] has as its system Rattus norvegicus. As to the kind of experiment: Antirheumatic activity in Lewis rat collagen induced arthritis model assessed as ankle histology at 3 to 30 mg/kg, po bid for 21 days. Type of data set: functional, organism-based. An outline of the steps:
(§2)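 Female Lewis rats developing type II collagen arthritis were dosed prophylactically by oral gavage, bid, at 3, 10 or 30 mg/kg for 21 days. A separate arm received methotrexate 0.05 mg/kg po qd, alone or combined. Read-outs were ankle caliper measurements as AUC, terminal hind paw weights, body weight and ankle/knee histology. Only animals with definite clinical and histopathologic disease were analysed.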

Data set [4] deals with Rattus norvegicus. As to the kind of experiment: Antiarthritic activity in Lewis rat collagen induced arthritis model assessed as final paw weight at 3 mg/kg, po bid for 21 days. Format: functional, organism-based. Details: dose 3 mg/kg. An outline of the steps: as §2
The test system of data set [5] is Rattus norvegicus. Nature of the data set: Antirheumatic activity in Lewis rat collagen induced arthritis model assessed as ankle histology at 0.05 mg/kg, po bid for 21 days. Format: functional, organism-based. Details: dose 0.05 mg/kg.
Data set [6] relates to Rattus norvegicus. As to the kind of experiment: Antiarthritic activity in Lewis rat collagen induced arthritis model assessed as final paw weight at 10 to 30 mg/kg, po bid for 21 days. Type of data set: functional, organism-based. The essentials: as §2
In a further data set the test system is Cavia porcellus. Nature of the data set: Antiinflammatory activity in guinea pig at 30 to 300 mg/kg, po bid for 12 days. Type of data set: functional, organism-based. The essentials: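 Guinea pig EAE: animals were immunized, and only those with established disease (clinical score >0) were randomized at 16–18 days post-immunization. Oral dosing was bid for 12 days at 30 or 300 mg/kg. Natalizumab was given every other day as comparator. The read-out was clinical score over the treatment period.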

Data set [7] has as its system Rattus norvegicus. As to the kind of experiment: Antiarthritic activity in Lewis rat collagen induced arthritis model assessed as inhibition of AUC for ankle swelling at 3 mg/kg, po bid for 21 days. Format: functional. The following applies: 504 h, read-out: INH. An outline of the steps: as §2
Data set [8] relates to Rattus norvegicus. As to the kind of experiment: Antiarthritic activity in Lewis rat collagen induced arthritis model assessed as AUC for ankle swelling at 10 to 30 mg/kg, po bid for 21 days. Type of data set: functional, organism-based. An outline of the steps: as §2
In data set [9] the test system is Rattus norvegicus. Nature of the data set: Antiarthritic activity in Lewis rat collagen induced arthritis model assessed as bone resorbtion at 3 to 30 mg/kg, po bid for 21 days. Format: functional, organism-based. The essentials: as §2
Data set [10] relates to Rattus norvegicus. Nature of the data set: Antiarthritic activity in Lewis rat collagen induced arthritis model assessed as cartilage destruction at 3 to 30 mg/kg, po bid for 21 days. Type of data set: functional, organism-based. An outline of the steps: as §2
Data set [11] concerns Rattus norvegicus. As to the kind of experiment: Antiarthritic activity in Lewis rat collagen induced arthritis model at 3 to 30 mg/kg, po bid for 21 days. Format: functional, organism-based. An outline of the steps: as §2
The test system of data set [12] is Mus musculus. Nature of the data set: Inhibition of Eos influx in Black/6 mouse acute pulmonary cellular influx model at 3 mg/kg, po bid administered 1hr prior and 12 hrs post ova/alum challenge on day 28 and 29 relative to vehicle-treated control. Type of data set: functional. An outline of the steps: (§3)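 Female Black/6 mice were sensitized i.p. with ova/alum on day 1, boosted on day 14, and challenged with aerosolized ova on days 28 and 29. Compound was given by oral gavage (5 ml/kg) twice daily on days 28–29, 1 h before and 12 h after challenge. BAL was collected on day 30, 48 h after the first challenge. Eosinophil influx was reported as % inhibition against vehicle or against PS/2 (anti-α4, 10 mg/kg iv, 2 h before first challenge).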

Data set [13] deals with Mus musculus. As to the kind of experiment: Inhibition of Eos influx in Black/6 mouse acute pulmonary cellular influx model at 3 mg/kg, po bid administered 1hr prior and 12 hrs post ova/alum challenge on day 28 and 29 relative to PS/2. Type of data set: functional. An outline of the steps: as §3
The nature of data set [14]: Inhibition of VLA-4 in mouse serum binding to VCAM-1 in human Jurkat TM cells after 30 mins by fibronectin mediated cell adhesion assay. The following applies: 0.5 h. Format: cell-based.
A short description of data set [15]: Inhibition of VLA-4 in rat serum binding to VCAM-1 in human Jurkat TM cells after 30 mins by fibronectin mediated cell adhesion assay. Type of data set: cell-based. Particulars: 0.5 h. An outline of the steps: (§4)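 Cells were preincubated 30 min on wet ice with anti-α5 (5 µg/ml) and a compound dose–response, then allowed to bind 35 min at 37 °C, 5% CO2 to human plasma fibronectin-coated wells. Wells were washed 3× and read by fluorescence to give IC50.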

Data set [16] can be described thus: Inhibition of VLA-4 in human serum binding to VCAM-1 in human Jurkat TM cells after 30 mins by fibronectin mediated cell adhesion assay. Format: cell-based. The following applies: 0.5 h. An outline of the steps: as §4
A short description of data set [17]: Inhibition of VLA-4 binding to VCAM-1 in human Jurkat TM cells after 30 mins by fibronectin mediated cell adhesion assay using BSA. Type of data set: cell-based. The essentials:
(§5)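 Calcein-labelled Jurkat TM cells (10^5/well) in Hepes 20 mM, NaCl 140 mM, CaCl2 1 mM, MgCl2 1 mM, 0.3% BSA with activating anti-α4 TS2/16. Cells were preincubated 30 min on wet ice with anti-α5 (5 µg/ml) and a compound dose–response, then bound 35 min at 37 °C, 5% CO2 to human plasma fibronectin-coated wells. Wells were washed 3× and read by fluorescence to give IC50.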

Data set [18] can be described thus: Oral bioavailability in Sprague-Dawley rat. The following applies: in vivo. Type of data set: ADME, organism-based.
Data set [19] can be described thus: Plasma concentration in po dosed Sprague-Dawley rat after 12 hrs. Format: ADME, organism-based.
Data set [20] in a line: AUC in po dosed Sprague-Dawley rat. Type of data set: ADME, organism-based. The following applies: plasma.
A short description of data set [21]: AUC in iv dosed Sprague-Dawley rat. Format: ADME, organism-based. Particulars: plasma.
Data set [22] is described as follows: Inhibition of VLA-4 (unknown origin) binding to VCAM-1 in human Jurkat TM cells after 30 mins by fibronectin mediated cell adhesion assay. Type of data set: cell-based. An outline of the steps:
as §5

Data set [23] concerns the target Integrin alpha-L/beta-2 (LFA-1) (Homo sapiens, UniProt P05107+P20701). Nature of the data set: Inhibition of integrin alphaLbeta2 (unknown origin) binding to ICAM in human 8866 cells after 30 mins by ICAM mediated cell adhesion assay.
Another data set addresses Integrin alpha-5/beta-1 (Homo sapiens, UniProt P05556+P08648). As to the kind of experiment: Inhibition of integrin alpha5beta1 (unknown origin) binding to fibronectin in human THP1 cells after 30 mins by fibronectin mediated cell adhesion assay.
Data set [24] has as its system Mus musculus. Nature of the data set: Inhibition of Eos influx in Black/6 mouse acute pulmonary cellular influx model at 10 mg/kg, po bid administered 1hr prior and 12 hrs post ova/alum challenge on day 28 and 29 relative to vehicle-treated control. Type of data set: functional. An outline of the steps:
as §3

The subject of data set [25] is Mus musculus. As to the kind of experiment: Inhibition of Eos influx in Black/6 mouse acute pulmonary cellular influx model at 10 mg/kg, po bid administered 1hr prior and 12 hrs post ova/alum challenge on day 28 and 29 relative to alpha4 antibody PS/2. Format: functional. The essentials:
as §3

pIC50: −log10 of the molar value. Calls of active or inactive are those of the source. No cut-off for these calls is given here.

Chain of Integrin alpha-5/beta-1 (P05556 21-798 limits assumed): as the sequence (P05556 21-798 limits assumed) above
Chain of Integrin alpha-5/beta-1 (P08648 42-894 limits assumed): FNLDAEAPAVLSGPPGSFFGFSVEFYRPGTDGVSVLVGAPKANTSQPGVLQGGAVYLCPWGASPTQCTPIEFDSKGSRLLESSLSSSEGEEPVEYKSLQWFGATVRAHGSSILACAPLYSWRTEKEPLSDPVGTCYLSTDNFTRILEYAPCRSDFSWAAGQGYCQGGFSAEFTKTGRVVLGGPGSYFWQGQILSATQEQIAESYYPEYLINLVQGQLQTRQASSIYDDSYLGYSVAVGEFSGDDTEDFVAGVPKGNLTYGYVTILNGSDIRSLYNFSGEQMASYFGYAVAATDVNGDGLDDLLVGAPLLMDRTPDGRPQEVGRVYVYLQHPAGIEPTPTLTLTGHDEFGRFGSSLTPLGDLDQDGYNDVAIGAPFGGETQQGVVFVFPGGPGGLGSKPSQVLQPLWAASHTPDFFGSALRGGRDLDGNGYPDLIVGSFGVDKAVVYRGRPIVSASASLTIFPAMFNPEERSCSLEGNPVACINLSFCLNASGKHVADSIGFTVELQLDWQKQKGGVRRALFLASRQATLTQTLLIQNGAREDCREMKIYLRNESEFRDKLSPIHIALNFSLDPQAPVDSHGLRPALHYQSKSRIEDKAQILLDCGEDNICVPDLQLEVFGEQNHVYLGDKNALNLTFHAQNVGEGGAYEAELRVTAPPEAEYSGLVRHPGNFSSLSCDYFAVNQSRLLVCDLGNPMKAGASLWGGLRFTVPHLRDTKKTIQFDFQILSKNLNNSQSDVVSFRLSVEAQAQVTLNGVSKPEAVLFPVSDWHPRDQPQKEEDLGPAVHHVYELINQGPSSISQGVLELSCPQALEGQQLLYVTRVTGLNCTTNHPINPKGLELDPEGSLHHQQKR
Chain of Integrin alpha-5/beta-1 (P08648 895-1049 limits assumed): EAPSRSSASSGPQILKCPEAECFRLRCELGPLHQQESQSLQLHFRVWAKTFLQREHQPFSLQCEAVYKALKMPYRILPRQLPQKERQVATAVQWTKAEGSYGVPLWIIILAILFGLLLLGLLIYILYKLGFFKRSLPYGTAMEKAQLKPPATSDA
Chain of Integrin alpha-L/beta-2 (LFA-1) (P20701 whole entry): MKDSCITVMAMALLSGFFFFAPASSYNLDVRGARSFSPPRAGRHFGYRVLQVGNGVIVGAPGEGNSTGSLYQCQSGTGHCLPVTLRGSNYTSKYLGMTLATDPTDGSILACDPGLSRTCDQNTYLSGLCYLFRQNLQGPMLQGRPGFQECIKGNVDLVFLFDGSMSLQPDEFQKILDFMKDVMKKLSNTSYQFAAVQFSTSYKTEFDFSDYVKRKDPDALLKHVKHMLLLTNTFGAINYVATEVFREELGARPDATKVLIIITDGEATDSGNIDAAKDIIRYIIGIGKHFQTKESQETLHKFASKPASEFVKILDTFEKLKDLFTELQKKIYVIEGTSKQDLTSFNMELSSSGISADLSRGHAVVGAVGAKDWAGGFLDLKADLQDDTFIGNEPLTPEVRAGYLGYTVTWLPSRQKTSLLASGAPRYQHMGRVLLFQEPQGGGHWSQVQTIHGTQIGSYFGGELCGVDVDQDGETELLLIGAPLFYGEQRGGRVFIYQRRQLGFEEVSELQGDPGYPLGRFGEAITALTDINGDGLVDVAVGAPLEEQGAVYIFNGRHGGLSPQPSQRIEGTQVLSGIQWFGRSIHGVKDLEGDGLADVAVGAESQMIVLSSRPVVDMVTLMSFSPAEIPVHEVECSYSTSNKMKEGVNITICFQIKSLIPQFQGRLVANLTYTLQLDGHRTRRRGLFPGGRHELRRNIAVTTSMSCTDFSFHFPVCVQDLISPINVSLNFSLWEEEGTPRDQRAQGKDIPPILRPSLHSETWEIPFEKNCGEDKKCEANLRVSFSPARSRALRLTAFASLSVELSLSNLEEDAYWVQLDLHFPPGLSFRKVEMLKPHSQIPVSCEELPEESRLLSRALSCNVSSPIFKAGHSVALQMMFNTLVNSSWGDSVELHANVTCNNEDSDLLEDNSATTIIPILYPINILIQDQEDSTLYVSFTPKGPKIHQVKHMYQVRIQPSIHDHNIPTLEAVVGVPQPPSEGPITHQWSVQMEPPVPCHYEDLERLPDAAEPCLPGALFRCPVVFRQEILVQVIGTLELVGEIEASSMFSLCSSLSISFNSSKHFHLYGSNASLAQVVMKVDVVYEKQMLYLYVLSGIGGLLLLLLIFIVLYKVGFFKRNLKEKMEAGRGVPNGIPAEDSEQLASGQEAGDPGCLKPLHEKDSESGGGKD
Chain of Integrin alpha-L/beta-2 (LFA-1) (P05107 whole entry): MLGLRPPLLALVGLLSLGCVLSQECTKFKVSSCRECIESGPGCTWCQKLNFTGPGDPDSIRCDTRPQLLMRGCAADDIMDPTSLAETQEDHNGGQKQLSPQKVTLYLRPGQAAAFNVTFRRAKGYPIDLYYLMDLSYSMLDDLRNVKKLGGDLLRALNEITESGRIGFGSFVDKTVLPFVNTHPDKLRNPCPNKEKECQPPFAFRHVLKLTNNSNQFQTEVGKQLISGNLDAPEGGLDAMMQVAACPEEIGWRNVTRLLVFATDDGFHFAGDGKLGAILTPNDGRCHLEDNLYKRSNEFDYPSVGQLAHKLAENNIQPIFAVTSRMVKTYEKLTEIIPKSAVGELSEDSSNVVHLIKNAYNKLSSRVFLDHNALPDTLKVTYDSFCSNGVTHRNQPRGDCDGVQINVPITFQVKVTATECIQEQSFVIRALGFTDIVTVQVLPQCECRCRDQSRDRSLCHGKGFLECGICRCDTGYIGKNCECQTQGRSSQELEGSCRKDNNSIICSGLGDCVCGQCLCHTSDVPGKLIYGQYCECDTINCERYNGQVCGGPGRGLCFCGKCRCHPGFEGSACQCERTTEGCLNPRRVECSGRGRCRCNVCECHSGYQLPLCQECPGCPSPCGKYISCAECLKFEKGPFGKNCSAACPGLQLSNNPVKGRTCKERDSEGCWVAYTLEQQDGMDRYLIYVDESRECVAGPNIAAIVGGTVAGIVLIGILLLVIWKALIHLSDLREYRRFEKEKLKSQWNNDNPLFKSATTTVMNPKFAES

By pIC50 is commonly meant the negative decadic logarithm of the IC50, by convention in mol/L. For orientation: bioavailability means the share of a dose that reaches the circulation, judged against a reference dose that is usually intravenous. A lower bioavailability goes with little systemic uptake. The term AUC denotes the area under the concentration-time curve, a measure of exposure. Turning to `C#CCN(c1cnc(N(CC)CC)nc1N[C@@H](Cc1ccc(OC(=O)N2CCCC2)cc1)C(=O)O)S(=O)(=O)c1ccc(F)cc1`, the inhibition in vivo at 1 mg/kg with Mus musculus [1] and in the data set with Mus musculus [2] was 0% throughout. Moreover, the pIC50 on Integrin alpha-V/beta-1 was 6.30; in data set [14] it was 7.44; in [15], 5.72; in [16], 5.34; in [17], 8.05; in data set [22], 8.10. Besides, the pIC50 (in data set [23]; at Integrin alpha-5/beta-1) was under 4.52 throughout. The outcome in the data set on Rattus norvegicus [3], in the data set with Rattus norvegicus [4], with Rattus norvegicus [5], in the data set with Rattus norvegicus [6], in the data set on Cavia porcellus and with Rattus norvegicus [8] was Active. The result in the data set on Rattus norvegicus [9], with Rattus norvegicus [10] and in the data set with Rattus norvegicus [11] was Active. Besides, the inhibition in vivo at 3 mg/kg in the data set with Rattus norvegicus [7] came out at 15%; in the data set with Mus musculus [12], 41%; with Mus musculus [13], 74%. The same compound returned a bioavailability in data set [18] of 56%. This compound had a concentration at 12 h in [19] of 1310 ng/mL. For the same compound, the results for the AUC in [20] and in [21] were 88000 ng·h/mL and 156000 ng·h/mL, respectively.

As to `CCN(CC)c1ncc(N(C)S(=O)(=O)c2ccc(F)cc2)c(N[C@@H](Cc2ccc(OC(=O)N(C)C)cc2)C(=O)O)n1`, the inhibition in vivo at 3 mg/kg with Mus musculus [12] is 3%; with Mus musculus [13] it was 5%. Further, the inhibition in vivo at 10 mg/kg in the data set on Mus musculus [24] is 45%; in the data set with Mus musculus [25], 80%. In addition, the pIC50 in data set [14] was 8.22; in data set [15] it was 6.55; in data set [16], 7.35; in [17] it was 8.70; in data set [22] it was 8.70. In [18], this compound returned a bioavailability of 74%. The compound also displayed a concentration at 12 h in [19] of 120 ng/mL. In addition, the AUC in data set [20] worked out at 20000 ng·h/mL; in data set [21], 27000 ng·h/mL.
